The values that follow come from ChEMBL document CHEMBL2046311, “Design, synthesis, and molecular hybrids of caudatin and cinnamic acids as novel anti-hepatitis B virus agents” (Eur J Med Chem, 2012).

As a reminder, the IC50 is the concentration needed to halve the response being measured. Usually LD50 stands for the dose expected to kill half of the subjects tested. The low end stands for greater toxicity, the high end for lower toxicity. In general, CC50 refers to the concentration at which the toxic effect on the cells reaches its halfway point. Low readings indicate greater toxicity to the cells, high ones lower toxicity to the cells.

Data set [1] relates to Hepatitis B virus. Put plainly: Antiviral activity against Hepatitis B virus infected in human HepG2(2.2.15) cells assessed as inhibition of viral DNA replication by PCR analysis. In kind it is functional, organism-based. An outline of the steps: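 HepG 2.2.15 cells grown in RPMI-1640 with 10% fetal calf serum, […] and penicillin/streptomycin at 37 °C, 5% CO2. Compounds added in DMSO, kept below 2.5 μL/mL. HBV DNA quantified by SYBR Green real-time PCR with HBV-specific primers spanning 541–591 bp. IC50 values are means of at least two experiments.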

Data set [2] deals with Mus musculus. Put plainly: Acute toxicity in Kunming mouse assessed as mortality at 1250 mg/kg, po administered as single dose measured up to 14 days. In kind it is organism-based. Also on record: dose 1250 mg/kg, route oral. The following applies: in vivo, 336 h.
The nature of data set [3]: Cytotoxicity against human HepG2(2.2.15) cells assessed as cell viability at 10 uM after 48 hrs by MTT assay. The following applies: hepg2 2.2.15, 48 h. In kind it is cell-based. An outline of the steps:
(§1)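 Cell viability measured by MTT under the 10 μM luciferase reporter treatment conditions, at 48 h and 72 h.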
On the technique in general: Tetrazolium dyes change colour on reduction, which living cells bring about.

The subject of data set [4] is Mus musculus. Nature of the data set: Acute toxicity in Kunming mouse assessed as change in body weight at 50 mg/kg, po administered as single dose measured on day 7 (Rvb =26.3 g). The format is organism-based. Set-up: dose 50 mg/kg, route oral. The following applies: in vivo.
Data set [5] can be described thus: Selectivity index, ratio of CC50 for human HepG2(2.2.15) cells to IC50 for Hepatitis B virus infected in human HepG2(2.2.15) cells assessed as inhibition of viral surface antigen secretion. The format is functional. An outline of the steps: (§2)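 SI calculated as CC50 (MTT, HepG 2.2.15) divided by IC50 for the named read-out (HBV DNA by real-time PCR, or HBeAg or HBsAg secretion by ELISA), in the same cell line.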

The subject of data set [6] is Hepatitis B virus. Nature of the data set: Antiviral activity against Hepatitis B virus infected in human HepG2(2.2.15) cells assessed as inhibition of viral e antigen secretion by ELISA. The format is functional, organism-based. An outline of the steps:
(§3)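 HepG 2.2.15 cells in RPMI-1640 with 10% fetal calf serum at 37 °C, 5% CO2. Compounds dissolved in DMSO, culture DMSO below 2.5 μL/mL. Secreted HBeAg and HBsAg measured by ELISA. IC50 values are means of at least two experiments.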
A general note: ELISA stands for enzyme-linked immunosorbent assay.

Data set [7] has as its system Mus musculus. Put plainly: Acute toxicity in Kunming mouse assessed as change in body weight at 1250 mg/kg, po administered as single dose measured on day 14 (Rvb =28.5 g). The following applies: in vivo. In kind it is organism-based. Set-up: dose 1250 mg/kg, route oral.
The nature of data set [8]: Selectivity index, ratio of CC50 for human HepG2(2.2.15) cells to IC50 for Hepatitis B virus infected in human HepG2(2.2.15) cells assessed as inhibition of viral DNA replication. The format is functional. In outline:
as §2

The test system of data set [9] is Nucleic Acid. Put plainly: Increase of enhancer 1 transcriptional activity in HBV infected in human HepG2(2.2.15) cells transfected with pGL3 at 10 uM after 3 days by luciferase reporter gene assay relative to mock-treated control. The format is cell-based. The following applies: Hepatitis B virus. In outline:
(§4)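 HepG 2 cells transiently transfected by Lipofectamine 2000 with HBV promoter/enhancer firefly luciferase reporters in pGL3, with phRL-CMV Renilla luciferase as internal control. Cells split 24 h after transfection and cultured 3 days, then treated at 10 μM for 3 days. Dual-luciferase read-out in triplicate. Fold activity = treated/mock-treated activity.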
(In general: Reporter assays use an easily measured gene product as a stand-in for the process of interest.)

The subject of data set [10] is Mus musculus. Put plainly: Acute toxicity in Kunming mouse assessed as change in body weight at 250 mg/kg, po administered as single dose measured on day 14 (Rvb =28.5 g). The format is organism-based. Also on record: dose 250 mg/kg, route oral. The following applies: in vivo.
Data set [11] concerns Mus musculus. Nature of the data set: Acute toxicity in Kunming mouse assessed as change in body weight at 1250 mg/kg, po administered as single dose measured on day 7 (Rvb =26.3 g). In kind it is organism-based. Also on record: dose 1250 mg/kg, route oral. The following applies: in vivo.
For data set [12], the system named is Hepatitis B virus. Nature of the data set: Antiviral activity against Hepatitis B virus infected in human HepG2(2.2.15) cells assessed as inhibition of viral surface antigen secretion by ELISA. In kind it is functional, organism-based. An outline of the steps: as §3
Data set [13] has as its system Nucleic Acid. Put plainly: Inhibition of X promoter transcriptional activity in HBV infected in human HepG2(2.2.15) cells transfected with pGL3 at 10 uM after 3 days by luciferase reporter gene assay relative to mock-treated control. In kind it is cell-based. The following applies: Hepatitis B virus. An outline of the steps:
as §4

Data set [14] has as its system Mus musculus. Nature of the data set: Acute toxicity in po dosed Kunming mouse. In kind it is organism-based. The following applies: in vivo.
Data set [15] is described as follows: Cytotoxicity against human HepG2(2.2.15) cells assessed as cell viability at 10 uM after 72 hrs by MTT assay. In kind it is cell-based. The following applies: hepg2 2.2.15, 72 h. An outline of the steps:
as §1

Data set [16] has as its system Mus musculus. Nature of the data set: Acute toxicity in Kunming mouse assessed as change in body weight at 50 mg/kg, po administered as single dose measured on day 14 (Rvb =28.5 g). Set-up: dose 50 mg/kg, route oral. In kind it is organism-based. The following applies: in vivo.
Data set [17] in a line: Cytotoxicity against human HepG2(2.2.15) cells by modified-MTT assay. The format is cell-based. An outline of the steps:
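HepG 2.2.15 cells in RPMI-1640 with 10% fetal calf serum at 37 °C, 5% CO2. Compounds in DMSO, final DMSO below 2.5 μL/mL. Viability read by modified MTT method. CC50 is the mean of at least two experiments.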

The test system of data set [18] is Mus musculus. Nature of the data set: Acute toxicity in Kunming mouse assessed as mortality at 250 mg/kg, po administered as single dose measured up to 14 days. The format is organism-based. The following applies: in vivo, 336 h. Also on record: dose 250 mg/kg, route oral.
Data set [19] can be described thus: Selectivity index, ratio of CC50 for human HepG2(2.2.15) cells to IC50 for Hepatitis B virus infected in human HepG2(2.2.15) cells assessed as inhibition of viral e antigen secretion. In kind it is functional. An outline of the steps: as §2
Data set [20] concerns Mus musculus. Nature of the data set: Acute toxicity in Kunming mouse assessed as abnormality at 50 to 1250 mg/kg, po administered as single dose measured up to 14 days. The format is organism-based. Set-up: dose 50-1250 mg/kg, route oral. The following applies: in vivo, 336 h.
Data set [21] deals with Mus musculus. Nature of the data set: Acute toxicity in Kunming mouse assessed as change in body weight at 250 mg/kg, po administered as single dose measured on day 7 (Rvb =26.3 g). In kind it is organism-based. Set-up: dose 250 mg/kg, route oral. The following applies: in vivo.
Data set [22] relates to Mus musculus. Put plainly: Acute toxicity in Kunming mouse assessed as mortality at 50 mg/kg, po administered as single dose measured up to 14 days. The following applies: in vivo, 336 h. The format is organism-based. Also on record: dose 50 mg/kg, route oral.

In the case of `COc1cc(/C=C/C(=O)O[C@H]2CC[C@@]3(C)C(=CC[C@]4(O)[C@@H]3C[C@@H](OC(=O)/C=C(\C)C(C)C)[C@@]3(C)[C@]4(O)CC[C@@]3(O)C(C)=O)C2)cc(OC)c1OC`, the results for the IC50 in [1], in data set [6] and in data set [12] were 2.44 µM, 5.52 µM and 5.52 µM, respectively. The Activity entry in data set [2] was “Non-toxic”; in data set [3], 97.4%; in data set [4], 26.7%; in [7] it was 28.8%; in [10] it was 29.8%; in data set [11] it was 26.5%. For the same compound, the Activity is 85.6% in data set [15]; 28.9% in data set [16]; “Non-toxic” in data set [18]; “Non-toxic” in [20]; 27.3% in data set [21]; “Non-toxic” in [22]. Also, the “Ratio CC50/IC50” value in data set [5] was >330; in data set [8], >746.6; in data set [19] it was >330. The figures for the fold change (FC) in data set [9] and in [13] were 9.4 and 5.6, respectively. The same compound showed an LD50 in data set [14] of 1250 mg/kg. In addition, the CC50 in data set [17] was > 1.82 mM.

As for `COc1ccc(/C=C/C(=O)O[C@H]2CC[C@@]3(C)C(=CC[C@]4(O)[C@@H]3C[C@@H](OC(=O)/C=C(\C)C(C)C)[C@@]3(C)[C@]4(O)CC[C@@]3(O)C(C)=O)C2)c(OC)c1OC`, the IC50 is 21.1 µM in data set [1], 28 µM in data set [6] and 12.4 µM in data set [12]. For the same compound, the “Ratio CC50/IC50” value in data set [5] was >125; in [8], >73.5; in data set [19], >55.3. Moreover, in data set [17], the CC50 was > 1.55 mM.

In the case of `CC(=O)[C@]1(O)CC[C@@]2(O)[C@]1(C)[C@H](OC(=O)/C=C(\C)C(C)C)C[C@@H]1[C@@]3(C)CC[C@H](OC(=O)/C=C/c4ccccc4Cl)CC3=CC[C@]12O`, the half-maximal inhibitory concentration (IC50) in data set [1] worked out at 22.9 µM; in data set [6], 550 µM; in [12], 28.4 µM. In addition, the entries for the “Ratio CC50/IC50” value in data set [5], in data set [8] and in [19] were >40.4, >50.1 and >2.1, respectively. In addition, the CC50 in [17] was > 1.15 mM.

Turning to `CC(=O)[C@]1(O)CC[C@@]2(O)[C@]1(C)[C@H](OC(=O)/C=C(\C)C(C)C)C[C@@H]1[C@@]3(C)CC[C@H](OC(=O)/C=C/c4ccccc4F)CC3=CC[C@]12O`, the values for the IC50 in data set [1], in [6] and in data set [12] were 7.68 µM, 21.6 µM and 72 µM, respectively. The entries for the “Ratio CC50/IC50” value in [5], in [8] and in data set [19] were 7.3, 68.1 and 24.2, respectively. This compound also returned a half-maximal cytotoxic concentration (CC50) in data set [17] of 0.523 mM.

As for `CC(=O)[C@]1(O)CC[C@@]2(O)[C@]1(C)[C@H](OC(=O)/C=C(\C)C(C)C)C[C@@H]1[C@@]3(C)CC[C@H](OC(=O)/C=C/c4ccc(F)c(F)c4)CC3=CC[C@]12O`, the IC50 was determined as 4.66 µM in data set [1], 69.2 µM in [6] and 15.6 µM in [12]. The “Ratio CC50/IC50” value is listed as >82.7 in data set [5], >277 in data set [8] and >18.7 in data set [19]. In addition, the CC50 in data set [17] was > 1.29 mM.

Consider `CC(=O)[C@]1(O)CC[C@@]2(O)[C@]1(C)[C@H](OC(=O)/C=C(\C)C(C)C)C[C@@H]1[C@@]3(C)CC[C@H](OC(=O)/C=C/c4ccccc4C(F)(F)F)CC3=CC[C@]12O`, for which the IC50 was 5 µM in data set [1], > 1280 µM in data set [6] and 46.9 µM in [12]. For the same compound, the “Ratio CC50/IC50” value in data set [5] is listed as 37.6; in data set [8], 352.9; in data set [19], <1.4. Besides, the cytotoxic concentration (CC50) in [17] was 1.76 mM.
